Columns and labels:
Trypanosoma cruzi = assay: In vitro antiparasitic activity was determined against Trypanosoma cruzi; type: functional, organism-based
In short: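 L-6 rat myoblasts (2000 cells/well, RPMI 1640, 10% FBS, 2 mM L-glutamine) infected after 24 h with 5000 T. cruzi Tulahuen C2C4 LacZ trypomastigotes plus serial drug dilutions; 4 days at 37 °C, 5% CO2. MIC read microscopically; for IC50, CPRG/Nonidet added, colour read at 540 nm after 2–4 h, IC50 from sigmoidal curve.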

Plasmodium falciparum = assay: In vitro antiparasitic activity against Plasmodium falciparum; type: functional, organism-based
Leishmania donovani = assay: In vitro antiparasitic activity was determined against Leishmania donovani; type: functional, organism-based
In short: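 Mouse peritoneal macrophages in RPMI 1640 with 10% heat-inactivated FBS, infected after 24 h with L. donovani amastigotes (3:1 amastigotes to macrophages); free amastigotes removed at 4 h. Next day, drug dilutions added; 96 h at 37 °C, 5% CO2. Slides methanol-fixed and Giemsa-stained; infected vs noninfected macrophages counted microscopically as % of control; IC50 by linear regression.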

Trypanosoma brucei = assay: In vitro antiparasitic activity was determined against Trypanosoma brucei; type: functional, organism-based
L6 [1] = assay: In vitro cytotoxic activity was determined against L6 cells; type: functional, cell-based, Rattus norvegicus
L6 [2] = assay: In vitro cytotoxic activity against L6 cells; type: functional, cell-based; conditions: Rattus norvegicus
[3] = target: 6-phosphogluconate dehydrogenase (Ovis aries) (UniProt P00349); assay: Inhibition constant against 6-phosphogluconate dehydrogenase of sheep liver; NI denotes no inhibition
Chain of 6-phosphogluconate dehydrogenase (Ovis aries) (P00349 whole entry, looked up): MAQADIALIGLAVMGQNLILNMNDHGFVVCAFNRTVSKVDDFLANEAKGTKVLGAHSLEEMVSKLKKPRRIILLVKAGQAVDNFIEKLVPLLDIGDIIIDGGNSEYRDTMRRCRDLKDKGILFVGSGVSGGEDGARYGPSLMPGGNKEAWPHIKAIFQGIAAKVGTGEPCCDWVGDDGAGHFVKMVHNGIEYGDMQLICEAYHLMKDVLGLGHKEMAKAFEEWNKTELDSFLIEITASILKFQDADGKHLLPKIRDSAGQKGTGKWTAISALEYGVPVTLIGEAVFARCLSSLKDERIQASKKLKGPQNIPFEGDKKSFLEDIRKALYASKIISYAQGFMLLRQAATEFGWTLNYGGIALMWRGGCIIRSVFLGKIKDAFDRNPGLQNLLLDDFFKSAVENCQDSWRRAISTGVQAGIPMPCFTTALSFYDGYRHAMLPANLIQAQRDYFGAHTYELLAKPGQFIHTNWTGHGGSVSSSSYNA

[4] = target: 6-phosphogluconate dehydrogenase (Trypanosoma brucei) (UniProt P31072); assay: Inhibition constant against 6-phosphogluconate dehydrogenase of Trypanosoma brucei expressed in Escherichia coli; NI denotes no inhibition
Chain of 6-phosphogluconate dehydrogenase (Trypanosoma brucei) (P31072 whole entry, looked up): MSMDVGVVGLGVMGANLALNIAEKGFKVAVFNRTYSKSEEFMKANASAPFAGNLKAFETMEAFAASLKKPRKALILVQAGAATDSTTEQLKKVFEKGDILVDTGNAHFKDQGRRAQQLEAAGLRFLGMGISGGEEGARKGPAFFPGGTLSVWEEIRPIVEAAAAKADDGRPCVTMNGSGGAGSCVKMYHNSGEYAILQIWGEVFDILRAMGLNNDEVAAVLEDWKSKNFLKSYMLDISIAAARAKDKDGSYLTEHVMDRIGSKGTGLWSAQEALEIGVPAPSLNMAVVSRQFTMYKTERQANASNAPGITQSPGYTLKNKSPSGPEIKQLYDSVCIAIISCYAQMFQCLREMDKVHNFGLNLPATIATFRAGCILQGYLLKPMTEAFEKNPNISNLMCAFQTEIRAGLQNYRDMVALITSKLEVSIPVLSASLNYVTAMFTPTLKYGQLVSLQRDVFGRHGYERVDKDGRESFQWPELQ

Q: Which results are given for `O=C1OC[C@@H](OC2CCCO2)[C@H]1OC1CCCO1` (stereo partly drawn)?
A: IC50 (Trypanosoma cruzi): > 315 µM; IC50 (Plasmodium falciparum): 78 µM; IC50 (Leishmania donovani): > 105 µM; IC50 (Trypanosoma brucei): 113 µM

Q: What does the source list for `CC1(C)O[C@H](COP(=O)(OCc2ccccc2)OCc2ccccc2)[C@H](C(=O)NOCc2ccccc2)O1`?
A: IC50 (Trypanosoma cruzi): > 166 µM; IC50 (Plasmodium falciparum): > 92 µM; IC50 (Leishmania donovani): > 55 µM; IC50 (Trypanosoma brucei): 126 µM

Q: `CC(=O)O[C@H](COP(=O)(O)O)C[S+]([O-])CC(=O)O` (stereo partly drawn) was tested. Which IC50 (Trypanosoma cruzi) did it give?
A: > 296 µM

Q: And the IC50 (Plasmodium falciparum)?
A: > 164 µM

Q: What about the IC50 (Leishmania donovani) of the same molecule?
A: > 99 µM

Q: What about the IC50 (Trypanosoma brucei) of the same molecule?
A: 113 µM

Q: And the IC50 (L6 [1])?
A: Not Active

Q: What does the source list for `CC(=O)O[C@H](COP(=O)(O)O)[C@@H](OC(C)=O)C(=O)NO`?
A: IC50 (L6 [2]): > 285 µM; IC50 (Trypanosoma cruzi): > 285 µM; IC50 (Plasmodium falciparum): > 159 µM; IC50 (Trypanosoma brucei): 229 µM

Q: Which IC50 (Trypanosoma cruzi) does the source give for `O=C(C[S+]([O-])C[C@H](O)COP(=O)(OCc1ccccc1)OCc1ccccc1)OCc1ccccc1` (stereo partly drawn) here?
A: > 169 µM

Q: And the IC50 (Plasmodium falciparum)?
A: > 94 µM

Q: What about the IC50 (Leishmania donovani) of the same molecule?
A: > 56 µM

Q: And the Ki [3]?
A: Not Active

Q: And the IC50 (Trypanosoma brucei)?
A: 82 µM

Q: What about the Ki [4] of the same molecule?
A: Not Active

Q: How did the IC50 (Trypanosoma cruzi) turn out when `CC(=O)O[C@H](COP(=O)(OCc1ccccc1)OCc1ccccc1)CSCC(=O)OCc1ccccc1` was run?
A: > 161 µM

Q: What about the IC50 (Plasmodium falciparum) of the same molecule?
A: 62 µM

Q: What about the IC50 (Leishmania donovani) of the same molecule?
A: 28 µM

Q: And the IC50 (Trypanosoma brucei)?
A: 137 µM

Q: Which IC50 (L6 [1]) does the source give for `O=C1OC[C@@H](O)[C@H]1O` here?
A: Not Active

Q: With `CC(=O)O[C@H](COP(=O)(OCc1ccccc1)OCc1ccccc1)[C@@H](OC(C)=O)C(=O)N(OCc1ccccc1)C(C)=O` as the molecule, how does the IC50 (Trypanosoma cruzi) read?
A: > 143 µM

Q: What about the IC50 (Plasmodium falciparum) of the same molecule?
A: > 80 µM

Q: What about the IC50 (Leishmania donovani) of the same molecule?
A: > 48 µM

Q: What about the IC50 (Trypanosoma brucei) of the same molecule?
A: 49 µM

Q: With `O=C(O)C[S+]([O-])C[C@H](O)COP(=O)(O)O` (stereo partly drawn) as the molecule, how does the IC50 (L6 [2]) read?
A: 343 µM

Q: And the IC50 (Trypanosoma cruzi)?
A: > 343 µM

Q: What about the IC50 (Plasmodium falciparum) of the same molecule?
A: > 191 µM

Q: And the IC50 (Trypanosoma brucei)?
A: 244 µM

Q: What does the source list for `CC1(C)O[C@H](COP(=O)(O)O)[C@H](C(N)=O)O1`?
A: IC50 (L6 [2]): > 220 µM; IC50 (Trypanosoma cruzi): 131 µM; IC50 (Plasmodium falciparum): > 196 µM; IC50 (Trypanosoma brucei): 212 µM

Q: Which IC50 (Trypanosoma cruzi) does the source give for `O=C(NO)[C@H](O)[C@H](O)CO` here?
A: 290 µM

Q: And the IC50 (Plasmodium falciparum)?
A: 18 µM

Q: And the IC50 (Leishmania donovani)?
A: > 199 µM

Q: What about the IC50 (Trypanosoma brucei) of the same molecule?
A: 116 µM

Q: `O=C(C[S+]([O-])C[C@@H](COP(=O)(OCc1ccccc1)OCc1ccccc1)OC1CCCO1)OCc1ccccc1` (stereo partly drawn) was tested. Which IC50 (L6 [2]) did it give?
A: 91 µM

Q: And the IC50 (Trypanosoma cruzi)?
A: 82 µM

Q: What about the IC50 (Plasmodium falciparum) of the same molecule?
A: 7 µM

Q: What about the Ki [3] of the same molecule?
A: Not Active

Q: And the IC50 (Trypanosoma brucei)?
A: 73 µM

Q: And the Ki [4]?
A: Not Active

Q: For `O=C(CSC[C@H](O)CO)OCc1ccccc1`, which IC50 (Trypanosoma cruzi) is on record?
A: 212 µM

Q: And the IC50 (Plasmodium falciparum)?
A: > 195 µM

Q: And the IC50 (Leishmania donovani)?
A: > 117 µM

Q: What about the IC50 (Trypanosoma brucei) of the same molecule?
A: 75 µM

Q: With `O=C(NO)[C@H](OC1CCCO1)[C@@H](CCO)OC1CCCO1` (stereo partly drawn) as the molecule, how does the IC50 (Trypanosoma cruzi) read?
A: > 282 µM

Q: What about the IC50 (Plasmodium falciparum) of the same molecule?
A: ~157 µM

Q: And the IC50 (Leishmania donovani)?
A: > 94 µM

Q: What about the IC50 (Trypanosoma brucei) of the same molecule?
A: 61 µM

Q: Which results are given for `CC(=O)O[C@H](COP(=O)(OCc1ccccc1)OCc1ccccc1)C[S+]([O-])CC(=O)OCc1ccccc1` (stereo partly drawn)?
A: IC50 (L6 [2]): 60 µM; IC50 (Trypanosoma cruzi): > 157 µM; IC50 (Plasmodium falciparum): 18 µM; IC50 (Leishmania donovani): 27 µM; Ki [3]: Not Active; IC50 (Trypanosoma brucei): 36 µM; Ki [4]: Not Active

Q: What does the source list for `CC1(C)OC[C@H](CSCC(=O)OCc2ccccc2)O1`?
A: IC50 (Trypanosoma cruzi): 215 µM; IC50 (Plasmodium falciparum): > 169 µM; IC50 (Leishmania donovani): > 101 µM; IC50 (Trypanosoma brucei): > 304 µM

Q: With `CC1(C)O[C@H](CO)[C@H](C(=O)NOCc2ccccc2)O1` as the molecule, how does the IC50 (L6 [2]) read?
A: 37 µM

Q: And the IC50 (Trypanosoma cruzi)?
A: > 32 µM

Q: What about the IC50 (Plasmodium falciparum) of the same molecule?
A: 53 µM

Q: And the IC50 (Leishmania donovani)?
A: 30 µM

Q: What about the IC50 (Trypanosoma brucei) of the same molecule?
A: 3.5 µM

Q: How did the IC50 (L6 [2]) turn out when `CC1(C)O[C@H](COP(=O)(O)O)[C@H](C(=O)NO)O1` was run?
A: > 332 µM

Q: What about the IC50 (Trypanosoma cruzi) of the same molecule?
A: > 332 µM

Q: What about the IC50 (Plasmodium falciparum) of the same molecule?
A: > 184 µM

Q: What about the IC50 (Leishmania donovani) of the same molecule?
A: > 111 µM

Q: What about the IC50 (Trypanosoma brucei) of the same molecule?
A: > 332 µM

Q: How did the IC50 (Trypanosoma cruzi) turn out when `O=C(NOCc1ccccc1)[C@H](O)[C@H](O)COP(=O)(OCc1ccccc1)OCc1ccccc1` was run?
A: > 179 µM

Q: And the IC50 (Plasmodium falciparum)?
A: > 100 µM

Q: What about the IC50 (Leishmania donovani) of the same molecule?
A: 33 µM

Q: What about the IC50 (Trypanosoma brucei) of the same molecule?
A: 130 µM

Q: Which results are given for `NC(=O)[C@H](O)[C@H](O)COP(=O)(O)O`?
A: IC50 (L6 [2]): > 418 µM; IC50 (Trypanosoma cruzi): > 418 µM; IC50 (Plasmodium falciparum): > 232 µM; IC50 (Leishmania donovani): > 139 µM; IC50 (Trypanosoma brucei): 277 µM

Q: Which IC50 (L6 [2]) does the source give for `O=C(NO)[C@H](O)[C@H](O)COP(=O)(O)O` here?
A: 269 µM

Q: What about the IC50 (Trypanosoma cruzi) of the same molecule?
A: > 389 µM

Q: What about the IC50 (Plasmodium falciparum) of the same molecule?
A: > 216 µM

Q: What about the IC50 (Leishmania donovani) of the same molecule?
A: > 130 µM

Q: What about the IC50 (Trypanosoma brucei) of the same molecule?
A: > 389 µM

Q: For `CC(=O)O[C@H](COP(=O)(OCc1ccccc1)OCc1ccccc1)[C@@H](OC(C)=O)C(=O)NOCc1ccccc1`, which IC50 (Trypanosoma cruzi) is on record?
A: > 154 µM

Q: What about the IC50 (Plasmodium falciparum) of the same molecule?
A: > 85 µM

Q: And the IC50 (Leishmania donovani)?
A: > 17 µM

Q: And the Ki [3]?
A: Not Active

Q: What about the IC50 (Trypanosoma brucei) of the same molecule?
A: 60 µM

Q: And the Ki [4]?
A: Not Active

Q: Which IC50 (Trypanosoma cruzi) does the source give for `O=C(CSC[C@H](O)COP(=O)(OCc1ccccc1)OCc1ccccc1)OCc1ccccc1` here?
A: 124 µM

Q: And the IC50 (Plasmodium falciparum)?
A: 65 µM

Q: What about the IC50 (Leishmania donovani) of the same molecule?
A: 23 µM

Q: What about the IC50 (Trypanosoma brucei) of the same molecule?
A: 47 µM

Q: Which results are given for `CC1(C)O[C@@H]2COC(=O)[C@@H]2O1`?
A: IC50 (Trypanosoma cruzi): > 569 µM; IC50 (Plasmodium falciparum): > 316 µM; IC50 (Leishmania donovani): > 190 µM; IC50 (Trypanosoma brucei): 262 µM; IC50 (L6 [1]): Not Active
